Measured values: ChEMBL document CHEMBL1122647 (J Med Chem, 1984)
Several values for one entry are separate records, joined by “and”; a condition that tells them apart may be missing. Equal entries are not always repeated.

Experiments:
Mus musculus [1] = assay: In vivo antitumor activity was evaluated against L1210 leukemia implanted mice by measuring number of survival days after intraperitoneal administration of compound at 0.12 mg/kg at a range of 12-15; type: functional
Outline: (§1)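 Male B6D2F1J mice, five per group, were inoculated ip with 10^5 L1210 cells on day 0. Treatment began on day 1, given ip in sterile water twice daily on days 1-4 and 7-10, with a single double-dose injection on each of days 5 and 6. Read-outs were percent body weight change over 7 days, survival range in days, treated/control median survival, and percent increase in life span.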

Mus musculus [2] = assay: In vivo antitumor activity was evaluated against L1210 leukemia implanted mice by measuring number of survival days after intraperitoneal administration of compound at 0.06 mg/kg at a range of 11-13; type: functional
Outline: (§2)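 Male B6D2F1J mice, five per group, were implanted ip with 10^5 L1210 cells on day 0. Treatment began on day 1. Drug was given ip in sterile water, twice daily on days 1-4 and 7-10, and as a single double-dose injection on days 5 and 6. Survival was recorded in days (range, and median treated/control), with % ILS derived from it. Body-weight change at 7 days was also recorded.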

L1210 = assay: Compound was evaluated for its cytotoxicity against the L1210 murine leukemia cell culture; type: functional; conditions: Mus musculus, read-out: ID50 (the source's name)
Mus musculus [3] = assay: In vivo antitumor activity was evaluated against L1210 leukemia implanted mice by measuring T/C median after intraperitoneal administration of compound at 0.12 mg/kg; T/C median=14/8; type: functional; outline: as §1
Mus musculus [4] = assay: In vivo antitumor activity was evaluated against L1210 leukemia implanted mice by measuring 7-day weight change after intraperitoneal administration of compound at 0.06 mg/kg; type: functional
Outline: (§3)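 Groups of five male B6D2F1J mice were inoculated ip with 10^5 L1210 cells on day 0. Starting day 1, drug in sterile water was given ip bid on days 1-4 and 7-10, with a single double-dose injection on days 5 and 6. Percent body-weight change was recorded at day 7, along with survival range, median T/C and ILS.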

Mus musculus [5] = assay: In vivo antitumor activity was evaluated against L1210 leukemia implanted mice by measuring T/C median after intraperitoneal administration of compound at 0.24 mg/kg; T/C median=19/8; type: functional; outline: as §2
Mus musculus [6] = assay: In vivo antitumor activity was evaluated against L1210 leukemia implanted mice by measuring percent increase in life span after intraperitoneal administration of compound at 0.24 mg/kg; type: functional; outline: as §2
[7] = biological target: T1, Dihydrofolate reductase (Mus musculus) (UniProt P00375)
T1 sequence (whole entry): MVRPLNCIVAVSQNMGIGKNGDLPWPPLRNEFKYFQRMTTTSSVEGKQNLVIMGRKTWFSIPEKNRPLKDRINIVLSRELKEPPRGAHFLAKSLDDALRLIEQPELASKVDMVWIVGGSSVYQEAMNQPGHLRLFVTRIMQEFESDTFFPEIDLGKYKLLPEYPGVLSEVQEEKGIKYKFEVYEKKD

Mus musculus [8] = assay: In vivo antitumor activity was evaluated against L1210 leukemia implanted mice by measuring percent increase in life span after intraperitoneal administration of compound at 0.12 mg/kg; type: functional; outline: as §1
Mus musculus [9] = assay: In vivo antitumor activity was evaluated against L1210 leukemia implanted mice by measuring number of survival days after intraperitoneal administration of compound at 0.24 mg/kg at a range of 12-20; type: functional; outline: as §2
Mus musculus [10] = assay: In vivo antitumor activity was evaluated against L1210 leukemia implanted mice by measuring 7-day weight change after intraperitoneal administration of compound at 0.24 mg/kg; type: functional; outline: as §3
Mus musculus [11] = assay: In vivo antitumor activity was evaluated against L1210 leukemia implanted mice by measuring 7-day weight change after intraperitoneal administration of compound at 0.12 mg/kg; type: functional; outline: as §1
Mus musculus [12] = assay: In vivo antitumor activity was evaluated against L1210 leukemia implanted mice by measuring percent increase in life span after intraperitoneal administration of compound at 0.06 mg/kg; type: functional; outline: as §2
Mus musculus [13] = assay: In vivo antitumor activity was evaluated against L1210 leukemia implanted mice by measuring number of survival days after intraperitoneal administration of compound at 0.5 mg/kg; at a range of 13-16; type: functional; outline: as §2
Mus musculus [14] = assay: In vivo antitumor activity was evaluated against L1210 leukemia implanted mice by measuring percent increase in life span after intraperitoneal administration of compound at 2 mg/kg; type: functional; outline: as §2
Mus musculus [15] = assay: In vivo antitumor activity was evaluated against L1210 leukemia implanted mice by measuring T/C median after intraperitoneal administration of compound at 2 mg/kg; T/C median=19/8; type: functional; outline: as §2
Mus musculus [16] = assay: In vivo antitumor activity was evaluated against L1210 leukemia implanted mice by measuring 7-day weight change after intraperitoneal administration of compound at 2 mg/kg; type: functional; outline: as §3
Mus musculus [17] = assay: In vivo antitumor activity was evaluated against L1210 leukemia implanted mice by measuring percent increase in life span after intraperitoneal administration of compound at 1 mg/kg; type: functional; outline: as §2
Mus musculus [18] = assay: In vivo antitumor activity was evaluated against L1210 leukemia implanted mice by measuring number of survival days after intraperitoneal administration of compound at 1 mg/kg; at a range of 13-17; type: functional; outline: as §2
Mus musculus [19] = assay: In vivo antitumor activity was evaluated against L1210 leukemia implanted mice by measuring 7-day weight change after intraperitoneal administration of compound at 1 mg/kg; type: functional; outline: as §3
Mus musculus [20] = assay: In vivo antitumor activity was evaluated against L1210 leukemia implanted mice by measuring 7-day weight change after intraperitoneal administration of compound at 0.5 mg/kg; type: functional; outline: as §3
Mus musculus [21] = assay: In vivo antitumor activity was evaluated against L1210 leukemia implanted mice by measuring T/C median after intraperitoneal administration of compound at 0.5 mg/kg; T/C median=15/8; type: functional; outline: as §2
Mus musculus [22] = assay: In vivo antitumor activity was evaluated against L1210 leukemia implanted mice by measuring T/C median after intraperitoneal administration of compound at 1 mg/kg; T/C median=16/8; type: functional; outline: as §2
Mus musculus [23] = assay: In vivo antitumor activity was evaluated against L1210 leukemia implanted mice by measuring number of survival days after intraperitoneal administration of compound at 2 mg/kg; at a range of 16-20; type: functional; outline: as §2
Mus musculus [24] = assay: In vivo antitumor activity was evaluated against L1210 leukemia implanted mice by measuring percent increase in life span after intraperitoneal administration of compound at 0.5 mg/kg; type: functional; outline: as §2
Mus musculus [25] = assay: In vivo antitumor activity was evaluated against L1210 leukemia implanted mice by measuring 7-day weight change after intraperitoneal administration of compound at 32 mg/kg; type: functional; outline: as §3
Mus musculus [26] = assay: In vivo antitumor activity was evaluated against L1210 leukemia implanted mice by measuring T/C median after intraperitoneal administration of compound at 16 mg/kg; 21/9; type: functional; outline: as §1
Mus musculus [27] = assay: In vivo antitumor activity was evaluated against L1210 leukemia implanted mice by measuring 7-day weight change after intraperitoneal administration of compound at 16 mg/kg; type: functional; outline: as §3
Mus musculus [28] = assay: In vivo antitumor activity was evaluated against L1210 leukemia implanted mice by measuring number of survival days after intraperitoneal administration of compound at 32 mg/kg; range 21-24; type: functional; outline: as §1
Mus musculus [29] = assay: In vivo antitumor activity was evaluated against L1210 leukemia implanted mice by measuring number of survival days after intraperitoneal administration of compound at 16 mg/kg; range 19-21; type: functional; outline: as §1
Mus musculus [30] = assay: In vivo antitumor activity was evaluated against L1210 leukemia implanted mice by measuring percent increase in life span after intraperitoneal administration of compound at 16 mg/kg; type: functional; conditions: 16 mg/kg; outline: as §2
Mus musculus [31] = assay: In vivo antitumor activity was evaluated against L1210 leukemia implanted mice by measuring T/C median after intraperitoneal administration of compound at 32 mg/kg; 22/9; type: functional; outline: as §1

## Nc1nc(N)c2nc(CNc3ccc(C(=O)N[C@@H](CCC(=O)O)C(=O)O)cc3)cnc2n1 [AMINOPTERIN]
Mus musculus [1]
  Survival days: 12
Mus musculus [2]
  Survival days: 11
L1210
  IC50: 0.0031 µM
Mus musculus [3]
  Survival days: 14
Mus musculus [4]
  Weight change: 1%
Mus musculus [5]
  Survival days: 19
Mus musculus [6]
  Activity: 138%
[7]
  ID50: 0.04 µM
Mus musculus [8]
  Activity: 75%
Mus musculus [9]
  Survival days: 12
Mus musculus [10]
  Weight change: -12%
Mus musculus [11]
  Weight change: 3%
Mus musculus [12]
  Activity: 50%

## Nc1nc(N)c2nc(CNc3ccc(C(=O)NC(CCS(=O)(=O)O)C(=O)O)cc3)cnc2n1 (stereo unspecified)
Mus musculus [13]
  Survival days: 13
Mus musculus [14]
  Activity: 138%
Mus musculus [15]
  Survival days: 19
L1210
  IC50: 0.031 µM
Mus musculus [16]
  Activity: -8%
Mus musculus [17]
  Activity: 100%
[7]
  ID50: 0.063 µM
Mus musculus [18]
  Survival days: 13
Mus musculus [19]
  Activity: -8%
Mus musculus [20]
  Weight change: -1%
Mus musculus [21]
  Survival days: 15
Mus musculus [22]
  Survival days: 16
Mus musculus [23]
  Survival days: 16
Mus musculus [24]
  Activity: 88%

## CN(Cc1cnc2nc(N)nc(N)c2n1)c1ccc(C(=O)NC(CCS(=O)(=O)O)C(=O)O)cc1 (stereo unspecified)
Mus musculus [25]
  Weight change: -12%
Mus musculus [26]
  Survival days: 21
L1210
  IC50: 0.18 µM
Mus musculus [27]
  Weight change: -9%
[7]
  ID50: 0.041 µM
Mus musculus [28]
  Survival days: 21
Mus musculus [29]
  Survival days: 19
Mus musculus [30]
  Activity: 155% and 144%
Mus musculus [31]
  Survival days: 22
